From ChEMBL document CHEMBL4024799, “Synthesis and Biological Characterization of Aryl Uracil Inhibitors of Hepatitis C Virus NS5B Polymerase: Discovery of ABT-072, a trans-Stilbene Analog with Good Oral Bioavailability” (J Med Chem, 2018)
≈ marks a conversion by molar mass, not a printed value.

What was measured:
[1] = Aqueous solubility of the compound at pH 7.2; assay type: physicochemical; conditions: buffer
[2] = Inhibition of HCV genotype 1b BK NS5B RNA dependent RNA polymerase assessed as reduction in [3H]UTP incorporation in to RNA preincubated for 15 mins followed by [3H]UTP addition measured after 3 hrs by microbeta scintillation counting method; set-up: species or system Hepatitis C virus (isolate BK)
Summary of the method: (§1)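 NS5B polymerase from genotype 1a (H77) or 1b (BK); formation of RNA product measured as 3H-UTP incorporation by scintillation counting; IC50 calculated with a standard IC50 equation.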

[3] = Stability in human liver microsomes assessed as parent compound remaining after 30 mins; assay type: ADME, microsome; conditions: read-out: Stability
Summary of the method: (§2)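 Compound incubated 30 min with human or rat liver microsomes; percent of parent compound remaining reported.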

Hepatitis C virus [4] = experiment: Antiviral activity against HCV genotype 1b Con1 infected in human HuH7 cells harboring HCV subgenomic bicistronic replicon after 3 days by luciferase reporter gene assay; assay type: functional, cell-based, Hepacivirus hominis; conditions: genotype 1b Con1, Huh-7, 72 h
Summary of the method: (§3)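 Subgenomic genotype 1a (H77) or 1b (Con1) replicons carrying firefly luciferase, transfected into Huh-7 cells. Replication inhibition was read as luciferase level in cell lysate on a luminometer and reported as EC50. Runs were done without human plasma or with 40% human plasma added, to assess inhibitor–protein binding.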

[5] = Passive permeability of the compound by PAMPA; assay type: physicochemical; conditions: read-out: permeability
[6] = Stability in rat liver microsomes assessed as parent compound remaining after 30 mins; assay type: ADME, microsome; conditions: read-out: Stability; summary of the method: as §2
[7] = Inhibition of HCV genotype 1a H77 NS5B RNA dependent RNA polymerase assessed as reduction in [3H]UTP incorporation in to RNA preincubated for 15 mins followed by [3H]UTP addition measured after 3 hrs by microbeta scintillation counting method; set-up: species or system Hepatitis C virus (isolate H77); summary of the method: as §1
Hepatitis C virus [8] = experiment: Antiviral activity against HCV genotype 1b Con1 infected in human HuH7 cells harboring HCV subgenomic bicistronic replicon after 3 days in presence of 40% human plasma by luciferase reporter gene assay; assay type: functional, cell-based, Hepacivirus hominis; conditions: genotype 1b Con1, Huh-7, 72 h; summary of the method: as §3
[9] = Half life in Sprague-Dawley rat at 5 mg/kg, po; assay type: ADME, organism-based; conditions: in vivo
Summary of the method: (§4)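 Sprague-Dawley rats, n = 3 per experiment; solution in DMSO:PEG400 (1:9, v/v) given IV or oral; 5 mg/kg for both routes, and 30 mg/kg oral; plasma t1/2, Vss, clearance, Cmax, AUC and F% determined.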

[10] = Oral bioavailability in Sprague-Dawley rat at 5 mg/kg; assay type: ADME, organism-based; conditions: in vivo; summary of the method: as §4
[11] = Plasma clearance in Sprague-Dawley rat at 5 mg/kg, iv; assay type: ADME, organism-based; summary of the method: as §4
[12] = AUC in Sprague-Dawley rat at 5 mg/kg, po; assay type: ADME, organism-based; conditions: in vivo; summary of the method: as §4
Hepatitis C virus [13] = experiment: Antiviral activity against HCV genotype 1a H77 infected in human HuH7 cells harboring HCV subgenomic bicistronic replicon after 3 days by luciferase reporter gene assay; assay type: functional, cell-based, Hepacivirus hominis; conditions: genotype 1a H77, Huh-7, 72 h; summary of the method: as §3
Rattus norvegicus = experiment: Time at which plasma concentration stays above HCV genotype 1b Con1 replicon EC50 in Sprague-Dawley rat at 5 mg/kg, po
[14] = Plasma concentration in Sprague-Dawley rat at 5 mg/kg, po up to 8 hrs; assay type: ADME, organism-based; summary of the method: as §4
[15] = Ratio of plasma concentration in Sprague-Dawley rat at 5 mg/kg, po to EC50 for HCV genotype 1b Con1 infected in human HuH7 cells harboring HCV subgenomic bicistronic replicon
Hepatitis C virus [16] = experiment: Antiviral activity against HCV genotype 1a H77 infected in human HuH7 cells harboring HCV subgenomic bicistronic replicon after 3 days in presence of 40% human plasma by luciferase reporter gene assay; assay type: functional, cell-based, Hepacivirus hominis; conditions: genotype 1a H77, Huh-7, 72 h; summary of the method: as §3
[17] = Cmax in Sprague-Dawley rat at 5 mg/kg, po; assay type: ADME, organism-based; set-up: dose 5 mg/kg, route oral; conditions: in vivo; summary of the method: as §4

Compound: COc1c(C(=O)N(C)c2ccc(NS(C)(=O)=O)cc2)cc(N2CCC(=O)NC2=O)cc1C(C)(C)C
- solubility ([1]; read-out: solubility): > 50 µM
- IC50 [2]: 273 nM
- remaining at 0.5 h [3]: 64%
- EC50 (Hepatitis C virus [4]): 1550 nM
- Papp [5]: 0.25 ×10⁻⁶ cm/s
- remaining at 0.5 h [6]: 83%
- IC50 [7]: 140 nM

Compound: COc1c(C2CC2c2ccc(NS(C)(=O)=O)cc2)cc(N2CCC(=O)NC2=O)cc1C(C)(C)C (stereo unspecified)
- solubility ([1]; read-out: solubility): 18.8 µM (≈ 9.13 µg/mL)
- IC50 [2]: 514 nM
- remaining at 0.5 h [3]: 26.5%
- EC50 (Hepatitis C virus [4]): 56 nM
- Papp [5]: 2.8 ×10⁻⁶ cm/s
- remaining at 0.5 h [6]: 32.3%
- IC50 [7]: 267 nM
- EC50 (Hepatitis C virus [8]): 431 nM

Compound: COc1c(/C=C(\C)c2ccc([N+](=O)[O-])cc2)cc(N2CCC(=O)NC2=O)cc1C(C)(C)C
- solubility ([1]; read-out: solubility): < 2 µM
- IC50 [2]: 16.7 nM
- remaining at 0.5 h [3]: 18.5%
- EC50 (Hepatitis C virus [4]): 12.4 nM
- Papp [5]: 0.58 ×10⁻⁶ cm/s
- remaining at 0.5 h [6]: 36.5%
- IC50 [7]: 4.9 nM
- EC50 (Hepatitis C virus [8]): 82.8 nM

Compound: COc1c(NC(=O)c2ccc(NS(C)(=O)=O)cc2)cc(N2CCC(=O)NC2=O)cc1C(C)(C)C
- solubility ([1]; read-out: solubility): 32.8 µM (≈ 16 µg/mL)
- IC50 [2]: 46 nM
- remaining at 0.5 h [3]: > 85%
- EC50 (Hepatitis C virus [4]): 29 nM
- Papp [5]: 0.22 ×10⁻⁶ cm/s
- remaining at 0.5 h [6]: > 85%
- IC50 [7]: 8.8 nM
- EC50 (Hepatitis C virus [8]): 21 nM

Compound: COc1c(/C=C/c2ccc(NS(C)(=O)=O)c(F)c2)cc(-n2ccc(=O)[nH]c2=O)cc1C(C)(C)C
- solubility ([1]; read-out: solubility): 15.5 µM (≈ 7.56 µg/mL)
- half-life [9]: 3.7 h
- bioavailability [10]: 76%
- clearance [11]: 6.33 mL/min/kg
- AUC [12]: 10400 ng·h/mL
- EC50 (Hepatitis C virus [4]): 2.1 nM
- EC50 (Hepatitis C virus [13]): 13.8 nM
- EC50 (Hepatitis C virus [8]): 5.3 nM

Compound: COc1c(CCc2ccc(NS(C)(=O)=O)cc2)cc(N2CCC(=O)NC2=O)cc1C(C)(C)C
- solubility ([1]; read-out: solubility): 18.8 µM (≈ 8.9 µg/mL)
- IC50 [2]: 40.3 nM
- remaining at 0.5 h [3]: 2.5%
- EC50 (Hepatitis C virus [4]): 39.1 nM
- Papp [5]: 4.06 ×10⁻⁶ cm/s
- remaining at 0.5 h [6]: 1.6%
- IC50 [7]: 26.5 nM
- EC50 (Hepatitis C virus [8]): 91.3 nM

Compound: COc1c(/C=C/c2ccc(NS(C)(=O)=O)cc2)cc(N2CCC(=O)NC2=O)cc1C(C)(C)C
- solubility [1]: 10.3 µM (≈ 4.86 µg/mL)
- half-life [9]: 2.3 h
- bioavailability [10]: 18%
- IC50 [2]: 0.7 nM
- Time (Rattus norvegicus): 8 h
- clearance [11]: 10.7 mL/min/kg
- AUC [12]: 1520 ng·h/mL
- remaining at 0.5 h [3]: 48.1%
- EC50 (Hepatitis C virus [4]): 1.1 nM
- Papp [5]: 0.92 ×10⁻⁶ cm/s
- concentration at 8 h [14]: > 200 nM
- Ratio [15]: >60
- EC50 (Hepatitis C virus [13]): 3.1 nM
- remaining at 0.5 h [6]: 33.5%
- IC50 [7]: 0.3 nM
- EC50 (Hepatitis C virus [16]): 50 nM
- Cmax [17]: 260 ng/mL
- EC50 (Hepatitis C virus [8]): 3.1 nM

Compound: COc1c(COc2ccc(NS(C)(=O)=O)cc2)cc(N2CCC(=O)NC2=O)cc1C(C)(C)C
- solubility ([1]; read-out: solubility): 3 µM (≈ 1.43 µg/mL)
- IC50 [2]: 167 nM
- remaining at 0.5 h [3]: > 85%
- EC50 (Hepatitis C virus [4]): 53 nM
- Papp [5]: 7.47 ×10⁻⁶ cm/s
- remaining at 0.5 h [6]: 80%
- IC50 [7]: 100 nM
- EC50 (Hepatitis C virus [8]): 321 nM

Compound: COc1c(/C=C/c2ccc(NS(C)(=O)=O)cc2)cc(-n2cc(F)c(=O)[nH]c2=O)cc1C(C)(C)C
- solubility ([1]; read-out: solubility): 15.5 µM (≈ 7.56 µg/mL)
- half-life [9]: 3.7 h
- bioavailability [10]: 52%
- clearance [11]: 14.2 mL/min/kg
- AUC [12]: 3120 ng·h/mL
- EC50 (Hepatitis C virus [4]): 9.6 nM
- EC50 (Hepatitis C virus [13]): 89 nM
- EC50 (Hepatitis C virus [8]): 59.4 nM

Compound: COc1c(C#Cc2ccc(NS(C)(=O)=O)cc2)cc(N2CCC(=O)NC2=O)cc1C(C)(C)C
- solubility ([1]; read-out: solubility): 2.3 µM (≈ 1.08 µg/mL)
- half-life [9]: 3 h
- bioavailability [10]: 14%
- IC50 [2]: 3 nM
- clearance [11]: 31.7 mL/min/kg
- AUC [12]: 350 ng·h/mL
- remaining at 0.5 h [3]: 35.8%
- EC50 (Hepatitis C virus [4]): 3.9 nM
- Papp [5]: 0.83 ×10⁻⁶ cm/s
- remaining at 0.5 h [6]: 50%
- IC50 [7]: 1.1 nM
- Cmax [17]: 60 ng/mL
- EC50 (Hepatitis C virus [8]): 29.8 nM

Compound: COc1c(C(=O)Nc2ccc(NS(C)(=O)=O)cc2)cc(N2CCC(=O)NC2=O)cc1C(C)(C)C
- solubility ([1]; read-out: solubility): < 1.5 µM
- IC50 [2]: 21.7 nM
- clearance [11]: 25 mL/min/kg
- AUC [12]: 50 ng·h/mL
- remaining at 0.5 h [3]: > 85%
- EC50 (Hepatitis C virus [4]): 19 nM
- Papp [5]: 0.25 ×10⁻⁶ cm/s
- remaining at 0.5 h [6]: > 85%
- IC50 [7]: 10.8 nM
- EC50 (Hepatitis C virus [8]): 22 nM

Compound: COc1c(CNc2ccc(NS(C)(=O)=O)cc2)cc(N2CCC(=O)NC2=O)cc1C(C)(C)C
- solubility ([1]; read-out: solubility): 90.8 µM (≈ 43.1 µg/mL)
- IC50 [2]: 270 nM
- remaining at 0.5 h [3]: 67%
- EC50 (Hepatitis C virus [4]): 522 nM
- Papp [5]: 0.41 ×10⁻⁶ cm/s
- remaining at 0.5 h [6]: 58%
- IC50 [7]: 80 nM
